# In the library only some 2.4% were active in any assay of this set; here they are far more common.
# SUMO1 PPI mod = modulators of human SUMO1-mediated protein-protein interactions; actives 0.33% (n = 360,000); AID 602429; inhibition, % at 20 µM; SUMO1 binding to a labelled peptide, TR-FRET, 1 h; P63165; in the data active = inhibition above about 37%
# Scp-1 inhibitor = blocks human Scp-1 phosphatase activity; actives 0.88% (n = 340,000); Recombinant Scp1, phosphopeptide, malachite green phosphate absorbance; inhibition, % at 20 µM; Q9GZU7;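 active = inhibition above about 50% at 20 µM, limit read from the data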;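 note: plate controls were DMSO wells with enzyme for no effect and wells lacking enzyme for full effect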
#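 System: SCP-1 catalytic domain; Reagent: Phospho 17-mer peptide substrate; Doses: one concentration, 20 µM, with 1.0% DMSO; Incubation: 45 min room-temperature reaction, 5 min colour, 30 min stabiliser; Signal: Phosphate-binding colour reagent, absorbance read at 630 nm.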
# LMPTP inh = blocks human LMPTP phosphatase; recombinant LMPTP-A, OMFP fluorogenic substrate, fluorescence intensity; inhibition, % at 20 µM; actives 0.22% (n = 360,000); AID 651560;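 active = compounds that cut the enzyme signal by at least half of the control window in the single-dose screen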;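 note: plate controls were DMSO wells with enzyme plus substrate for no effect and substrate without enzyme for full effect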
#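 Test system – LMPTP-A phosphatase enzyme · Quantity – 0.625 nM LMPTP-A final · Reagent – OMFP substrate, 400 µM final · Dosing – one test concentration per compound, 20 µM, with 3% DMSO overall · Timing – 50 min enzyme reaction at room temperature, protected from light · Detection – fluorescence intensity · Controls – substrate-only low control, DMSO enzyme-plus-substrate high control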
# NadD inh = NadD (S. aureus) enzyme inhibition; AID 602399; purified NadD enzyme, colorimetric absorbance read-out; actives 0.78% (n = 360,000); inhibition, % at 20 µM; in the data active = inhibition above about 26%
# DNMT1 block = blocks human DNA methyltransferase DNMT1; P26358; DNMT1 molecular beacon, Hinp1I cleavage, fluorescence; inhibition (reported as % activation of signal), % at 10 µM; actives 0.83% (n = 360,000); AID 588458; in the data active = inhibition above about 50%
# STEP inh = STEP (human) phosphatase inhibition; P54829; recombinant STEP, OMFP fluorogenic substrate, fluorescence; inhibition, % at 20 µM; actives 0.25% (n = 360,000);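 active = inhibition at 20 µM, scaled per plate between control wells, above about 37%, limit read from the data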;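 note: 0% = DMSO with enzyme and substrate and 100% = substrate only without enzyme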
#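 Test system: STEP tyrosine phosphatase / Reagent: OMFP at 25 µM / Doses: 20 µM, 1% DMSO / Read-out: percent inhibition scaled to no-enzyme and uninhibited-enzyme controls, plate-pattern corrected / Detection: FITC-channel fluorescence of OMFP product / Medium: Bis-Tris buffer pH 6.0, 2.5 mM DTT, 0.005% Tween 20 / Schedule: 20 min at room temperature, dark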
# DNMT1 interf DR = shows spectral interference in the DNMT1 beacon assay. IC50, µM. molecular beacon fluorescence, spectral interference counter-screen. AID 602382. shares compounds with DNMT1 block. 200 tested, under 10 active; call rule not given here
# DNMT1 confirm = DNMT1 inhibition confirmation, single concentration. DNMT1 molecular beacon HinP1I cleavage, fluorescence. AID 602385. inhibition, % at 10 µM. shares compounds with DNMT1 block. actives 8% (n = 2,300);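 active = average inhibition of at least 30% in the single-concentration confirmation test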
# DNMT1 interf = counter-screen for DNMT1 inhibitors: spectral interference; AID 602387; activation (fluorescence interference), % at 10 µM; shares compounds with DNMT1 block; DNMT1 molecular beacon spectral interference counterscreen, fluorescence 485/520; actives 1% (n = 2,300);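 active = activation of at least 30% at 10 µM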;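 note: DNMT1 catalytic domain with a HinP1I cleavage step and a FAM/dabcyl DNA beacon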
# The depositor's hits bear a star; . = no result given.
SMILES,SUMO1 PPI mod,Scp-1 inhibitor,LMPTP inh,NadD inh,DNMT1 block,STEP inh,DNMT1 confirm,DNMT1 interf,others
COc1ccc(/C=c2\sc3nc(-c4ccccc4OC)nn3c2=O)c(OC)c1,-3,3,4,-2,71*,-5,0,-8,
O=C(O)c1ccc(C(=O)c2cc([N+](=O)[O-])cc([N+](=O)[O-])c2)cc1,-18,-10,-2,-1,1,-3,.,.,
Cn1nc(C(=O)OCC(=O)Nc2cccc(S(=O)(=O)N3CCCC3)c2)c2ccccc2c1=O,5,-4,0,-3,0,-2,.,.,
O=C(Nc1cccc(Cl)c1)c1nc[nH]c1C(=O)NCCCNC(=O)c1[nH]cnc1C(=O)Nc1cccc(Cl)c1,4,0,1,28,61*,-1,2,-3,
CCN1CCN(CC(=O)N2N=C(c3cccs3)CC2c2ccc(OC)cc2)C(=O)C1=O (stereo unspecified),-15,-1,-2,-3,0,1,.,.,
O=C(CCc1nc(-c2ccccc2)no1)NCc1ccccc1CN1CCOCC1,-6,-2,-2,-4,2,-2,.,.,
O=c1nc(Nc2ccccc2)sc2ccc([N+](=O)[O-])cc12,-10,43,26,2,57*,6,1,-3,
COC1=C(N)C(=O)c2nc(C)ccc2C1=O,0,34,3,2,78*,2,53*,-7,DNMT1 interf DR=>99
CCc1nc2ccccc2n1CCC(=O)O,13,-4,0,-1,3,-4,.,.,
Cc1cc(C)cc(-n2nnnc2SCC(=O)N2CCOCC2)c1,4,1,0,2,79*,1,0,4,
c1ccc(-c2nc(-c3ccco3)n3ccccc23)cc1,23,-8,8,15,57*,1,1,1,
COc1ccc2nc(C)cc(SCC(=O)N/N=C/c3cccc4ccccc34)c2c1,1,-11,26,9,53*,3,3,-3,
Oc1ccc(N=Cc2ccc(-c3cccs3)s2)cc1,68*,-7,33,-4,77*,20,4,0,
Cc1nn(-c2ccccc2)c(N2CCCC2)c1/C=N/NC(=O)c1cc(-c2ccccc2)nc2ccccc12,2,-5,3,27,-15,0,.,.,
O=C(CC1Nc2ccccc2NC1=O)Nc1ccc2c(c1)OCO2 (stereo unspecified),-11,3,1,6,-4,1,.,.,
O=C(Nc1cccc(C(F)(F)F)c1)c1ccc(-c2ccc(F)c(F)c2)c2ccoc12,-6,.,0,-3,32,2,.,.,
CN(C)C1=NCCN1CCC1CCCC1,4,-11,0,0,2,0,.,.,
CC(=O)c1ccc(N=Cc2c(O)n(-c3cc(Cl)ccc3N3CCOCC3)c(=O)c3ccccc23)cc1,-8,-14,4,6,86*,7,4,5,
CCc1c(C)sc2nc3c(C(=O)N4CCOCC4)cc(C(=O)c4cc(F)ccc4O)cn3c(=O)c12,-14,-12,2,5,-2,-1,.,.,
COc1ccccc1NC(=O)c1cc(N)cc(C(=O)Nc2ccccc2OC)c1,-1,-8,1,-3,-2,2,.,.,
COc1ccc(NC(=O)c2cc3ccccc3cc2OC)cc1,-9,-14,1,-3,-16,-1,.,.,
COCCNC(=O)c1ccc(-c2cn[nH]c2)c2ccoc12,5,.,-3,2,68*,-3,0,1,
COC1=C(Br)C(=O)c2nc(C)ccc2C1=O,16,.,4,11,83*,3,41*,-8,DNMT1 interf DR=>99

# Source: PubChem BioAssay
